The text below walks through data of ChEMBL document CHEMBL1671680, “Pradimicin S, a highly soluble nonpeptidic small-size carbohydrate-binding antibiotic, is an anti-HIV drug lead for both microbicidal and systemic use” (Antimicrob Agents Chemother, 2010).

SMILES strings stand for the structures. pEC50, pIC50: −log10 of the molar value. Converted amounts (≈) assume the structure as drawn. The source made the active and inactive calls. The rule behind the calls is not given here.

Series [1] can be described thus: Cytotoxicity against human MT4 cells after 7 days by trypan blue staining. The class given is cell-based.
Series [2] has as its system PBMC. Description: Immunostimulatory activity against human PBMC assessed as suppression of IL-13 production at 21 uM after 72 hrs. The class given is functional. Summed up: (§1)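 Unstimulated PBMCs and PHA-blasts from three donors, in three independent experiments, cultured with test compound at 20 μg/ml (21 or 22 μM). Supernatants collected after 72 h. The cytokine profile was read on a Bio-Plex 27-plex human cytokine bead immunoassay, using beads coupled to cytokine-specific monoclonal antibodies and run per the kit instructions.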

In series [3] the test system is Human immunodeficiency virus 1. In words: Antiviral activity against X4 tropic HIV-1 group O isolate BCF06 infected in human PBMC assessed as inhibition of viral replication […] by ELISA. The class given is functional, organism-based. Conditions: Human immunodeficiency virus 1, group O isolate BCF06. Summed up:
(§2)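 PBMCs from healthy donors were stimulated with PHA (2 μg/ml) for 3 days, then seeded at 0.5 × 10^6 cells/well in RPMI 1640 with 10% FCS, IL-2 (25 U/ml) and compound. Virus was added at a final 250 pg p24/ml. Supernatant was taken at day 12 for p24 antigen ELISA.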

Series [4] is described as follows: Antiviral activity against SIV mac251 infected in human Raji cells expressing DC-SIGN gene assessed as prevention of syncytium formation between persistently […]-infected Raji cells and uninfected human C8166 cells after 60 mins by ELISA. Conditions: Simian immunodeficiency virus, 251, Raji, 1 h. It counts as functional, cell-based, Simian immunodeficiency virus - mac. A general note: In an ELISA, binding on a coated surface is turned into a signal by an enzyme label.

Series [5] relates to Human immunodeficiency virus 1. Description: Antiviral activity against R5 tropic HIV-1 clade A/E isolate ID12 infected in human PBMC assessed as inhibition of viral replication after 12 days by ELISA. The note with it: Human immunodeficiency virus 1, clade A/E isolate ID12, 12 days.
Series [6] has as its system PBMC. In words: Cytotoxicity against human PBMC cells at 50 uM after 7 days. It counts as cell-based. Conditions: 168 h.
Series [7] has as its system PBMC. In words: Immunostimulatory activity against human PBMC assessed as MIP-1beta production at 22 uM after 72 hrs. The class given is functional, cell-based. Summed up:
as §1

In series [8] the test system is PBMC. Description: Immunostimulatory activity against human PBMC assessed as suppression of IL-9 production at 22 uM after 72 hrs. It counts as functional. The method, boiled down: as §1
Series [9] can be described thus: Aqueous solubility of the compound at physiological pH. It counts as physicochemical. Conditions: aqueous medium.
Series [10] in a line: Cytotoxicity against human Molt4 cells after 3 to 4 days. It counts as cell-based. The note with it: MOLT-4 cells. Summed up: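 Cells seeded at 20,000–75,000 per well with compound dilutions, incubated 3–4 days at 37°C, and counted on a Coulter particle counter; CC50 is the concentration inhibiting proliferation by 50%.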
Series [11] has as its system PBMC. Description: Immunostimulatory activity against human PBMC assessed as IL-4 production at 21 uM after 72 hrs. It counts as functional, cell-based. The method, boiled down:
as §1

For series [12], the system named is PBMC. Description: Immunostimulatory activity against human PBMC assessed as IL-4 production at 22 uM after 72 hrs. The class given is functional, cell-based. The method, boiled down:
as §1

The test system of series [13] is Human immunodeficiency virus 1. In words: Antiviral activity against HIV-1 3B infected in human MT4 cells assessed as inhibition of virus-induced cytopathicity after 7 days by trypan blue staining. It counts as functional, organism-based. Conditions: Human immunodeficiency virus 1, 3B, MT4, 168 h.
Series [14] has as its system PBMC. Description: Immunostimulatory activity against human PBMC assessed as suppression of IL-15 production at 21 uM after 72 hrs. It counts as functional. Summed up: as §1
Series [15] concerns Human immunodeficiency virus 1. In words: Antiviral activity against R5 tropic HIV-1 clade B isolate US2 infected in human PBMC assessed as inhibition of viral replication […] by ELISA. The class given is functional, organism-based. The note with it: Human immunodeficiency virus 1, clade B isolate US2. Summed up: as §2
Series [16] has as its system PBMC. In words: Immunostimulatory activity against human PBMC assessed as suppression of G-CSF production at 22 uM after 72 hrs. It counts as functional. Summed up: as §1
The test system of series [17] is Human immunodeficiency virus 1. In words: Ratio of EC90 to EC50 for X4 tropic HIV-1 clade D isolate UG270 infected in human PBMC. The class given is functional. Summed up: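 PBMCs from healthy donors were PHA-stimulated (2 μg/ml, 3 days, 37°C), then seeded at 0.5 × 10^6 per well with compound dilutions in RPMI 1640 with 10% FCS and IL-2 (25 U/ml). Virus was added at 250 pg p24 or p27/ml final. On day 12, supernatant HIV-1 p24 or HIV-2 p27 was measured by ELISA, giving EC50 and EC90.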

Series [18] relates to PBMC. In words: Immunostimulatory activity against human PBMC assessed as IL-15 production at 21 uM after 72 hrs. The class given is functional, cell-based. The method, boiled down: as §1
In series [19] the test system is Human immunodeficiency virus 1. In words: Antiviral activity against R5 tropic HIV-1 clade C isolate ETH2220 infected in human PBMC assessed as inhibition of viral replication after 12 days by ELISA. The note with it: Human immunodeficiency virus 1, clade C isolate ETH2220, 12 days.
Series [20] is described as follows: Cytotoxicity against human PBMC after 7 days by trypan blue staining. It counts as cell-based.
Series [21] relates to PBMC. In words: Immunostimulatory activity against human PBMC assessed as GM-CSF production at 21 uM after 72 hrs. The class given is functional, cell-based. The method, boiled down:
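PBMCs and PHA blasts from three donors (three independent experiments) cultured with 21 μM compound; supernatants collected at 72 h; cytokines quantified with the Bio-Plex human 27-plex bead immunoassay.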

Series [22] is described as follows: Aqueous solubility of the compound. It counts as physicochemical. The note with it: aqueous medium; read-out: Activity.
The nature of series [23]: Chemical stability of the compound in 7mM sodium phosphate buffer after 4 days by HPLC at pH 4. The class given is physicochemical. The note with it: pH 4, 96 h. The method, boiled down:
(§3)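 1 mM compound held 4 days in PBS at 50°C, or in 7 mM sodium phosphate pH 4.0 at room temperature; then analysed by reverse-phase HPLC (phosphate/heptanesulfonate pH 3.2 buffer–acetonitrile gradient, 1 ml/min).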

The subject of series [24] is Human immunodeficiency virus 1. Description: Antiviral activity against HIV-1 3B cells infected in human PBMC cells assessed as inhibition of virus-induced cytopathicity after 3 to 4 days by microscopic analysis. Conditions: Human immunodeficiency virus 1, 3B. The class given is functional, organism-based. (In general: Protection from cytopathic effect is a common read-out in antiviral testing.)

The test system of series [25] is Human immunodeficiency virus 1. Description: Ratio of KD for HIV-1 HXB2 gp41 to KD for HIV-1 3B gp120. Summed up:
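SPR was run at 25°C. HIV-1 IIIB gp120 (CHO-derived, 122 RU) and HXB2 gp41 (Pichia-derived, 58 RU) were amine-coupled to a CM5 chip. Compound (2.5–40 μM, 2-fold steps) in HBS-P pH 7.4 with 10 mM CaCl2 was injected for 2 min at 45 μl/min, and dissociation was followed for 6 min. Apparent ka, kd and KD came from a 1:1 model fit of the three lowest concentrations.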

A short description of series [26]: Chemical stability of the compound in PBS solution at 50 degC after 4 days by HPLC. The note with it: buffer, 96 h. The class given is physicochemical. The method, boiled down:
as §3

For series [27], the system named is PBMC. In words: Cytotoxicity against human PBMC cells at 500 uM after 7 days. The class given is cell-based. Conditions: 168 h. The method, boiled down: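 Mock-infected PHA-stimulated PBMC exposed to compound in RPMI 1640 with 10% FCS and IL-2 (25 U/ml); viability measured by trypan blue staining at day 7.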
The test system of series [28] is Human immunodeficiency virus 1. In words: Ratio of kd for HIV-1 HXB2 gp41 to kd for 3B gp120.
Series [29] deals with Human immunodeficiency virus 1. Description: Ratio of EC50 for compound pretreated HIV-1 3B isolate 42 harboring gp120 mutant infected in human CEM cells to EC50 for HIV-1 3B expressing wild type gp120. The class given is functional, CCRF-CEM.
The subject of series [30] is Human immunodeficiency virus 1. In words: Ratio of ka for HIV-1 3B gp120 to ka for HIV-1 HXB2 gp41.

As usually defined, the CC50 is the concentration at which the toxic effect on the cells reaches its halfway point. Read a high CC50 as better tolerance by the cells. By pEC50 is commonly meant the EC50 on a negative log10 scale, so that one unit is a factor of ten. By pIC50 is commonly meant the negative decadic logarithm of the IC50, by convention in mol/L. For `CN[C@@H]1[C@H](O[C@@H]2OC[C@@H](O)[C@H](O)[C@H]2O)[C@@H](O)[C@H](O[C@H]2c3cc(C)c(C(=O)N[C@H](C)C(=O)O)c(O)c3-c3c(cc4c(c3O)C(=O)c3cc(OC)cc(O)c3C4=O)[C@@H]2O)O[C@@H]1C` [PRADIMICIN A], the CC50 at 168 h in series [1] and in series [20] was above 50 µM each time. The “fold change (FC)” value in the series on PBMC [2], in the series on PBMC [8], in the series on PBMC [14] and in the series with PBMC [16] was 2 each time. The negative-log EC50 (pEC50) in series [3] was 5.80; in [5] it was 5.33; in [13] it was 5.28; in series [15] it was 5.22; in series [19], 5.00. Also, the negative logarithm of the IC50 (pIC50) in [4] is 4.80. Besides, the Activity in the series with PBMC [6] is given as above 95%. Also, the result in the series on PBMC [7], with PBMC [11], in the series on PBMC [12], with PBMC [18] and in the series on PBMC [21] was inactive. In addition, the solubility is above 20 µM in series [9] and 50 µM (≈ 42 µg/mL) in series [22]. This compound also displayed a 50% cytotoxic concentration (CC50) in series [10] above 50 µM. Also, the Ratio in [17] amounted to 2.

As for `CN[C@@H]1[C@H](O[C@@H]2O[C@H](CO)[C@@H](O)[C@H](OS(=O)(=O)O)[C@H]2O)[C@@H](O)[C@H](O[C@H]2c3cc(C)c(C(=O)N[C@H](C)C(=O)O)c(O)c3-c3c(cc4c(c3O)C(=O)c3cc(OC)cc(O)c3C4=O)[C@@H]2O)O[C@@H]1C` [PRADIMICIN S], the “fold change (FC)” value in the series with PBMC [2], in the series with PBMC [8], with PBMC [14] and in the series on PBMC [16] was 2 in each case. Moreover, the negative-log EC50 (pEC50) in series [3] is 5.36; in series [5], 4.82; in series [24] it was 5.07; in series [13] it was 5.30; in series [15], 4.96; in series [19], 4.77. Further, the Stability result in [23] and in series [26] was “Stable” each time. Moreover, the negative-log IC50 (pIC50) in series [4] was 4.80. Besides, the result in the series on PBMC [7], in the series on PBMC [11], in the series with PBMC [12], with PBMC [18] and in the series on PBMC [21] was inactive. The compound further registered a 50% cytotoxic concentration (CC50) in series [10] above 230 µM. Further, the Ratio stood at 30 in [25] and 2 in [17]. In the series with PBMC [27], this compound gave an Activity above 95%. Besides, the kd ratio in series [28] stood at 5. Also, the “Ratio EC50” value in series [29] was “>=20”. Also, in series [30], the ka ratio was 10.
